{"source": "ChEMBL document CHEMBL2163200", "about": "“Synthesis, biological evaluation, and structure-activity relationships of novel substituted N-phenyl ureidobenzenesulfonate derivatives blocking cell cycle progression in S-phase and inducing DNA double-strand breaks” (J Med Chem, 2012)", "key": {"[1]": {"system": "M21", "test": "Cytotoxicity against human M21 cells after 48 hrs by SRB assay", "format": "functional, cell-based", "conditions": "M21, 48 h", "in_short": "(§1)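 NCI sulforhodamine B protocol. Cells were grown in high-glucose DMEM with 5% FBS and seeded per well at 4 × 10^3 (HT-29), 3.5 × 10^3 (M21) or 3 × 10^3 (MCF-7), then allowed 24 h to attach. Serial dilutions from 200 μM to 780 nM final were applied in DMSO <0.5% for 48 h. Cells were fixed with cold TCA (10% final) and stained with SRB, with absorbance read at 530–568 nm. Growth inhibition was computed against day-0 plates, giving the 50% inhibitory concentration. At least two experiments in triplicate, CV <10%.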"}, "[2]": {"system": "Jurkat", "test": "Cell cycle arrest in human Jurkat E6-1 cells assessed as accumulation at S phase at 1.2 uM after 24 hrs by FACS flow cytometry", "format": "functional", "in_short": "(§2)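 Jurkat E6 cells grown in RPMI 1640 with 10% FBS at 37 °C, 5% CO2. Compounds were serially diluted in medium starting 50% above the M21 IC50. 4.0 × 10^5 cells were exposed for 24 h, then washed and spiked with chicken red blood cells as internal standard. Cells were fixed in ice-cold ethanol, stained with 1 μg/mL DAPI on ice for 1 h, and phase distribution was read by flow cytometry. The control was 0.5% DMSO.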"}, "[3]": {"test": "Toxicity in fertilized chicken embryo assessed as mortality rate at 10 ug per egg, iv administered on day 11 measured on day 17 CAM assay", "format": "organism-based, Gallus gallus", "conditions": "in vivo, read-out: Activity", "in_short": "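Fertilized chicken eggs grafted on the CAM with HT-1080 cells (3.5 × 105/egg) received a 100 μL intravenous injection under the CAM on day 11. The drug was diluted in Cremophor EL/99% ethanol/PBS (1/1/14 v/v). Groups held 10–12 eggs and were incubated until day 17, when dead embryos and signs of toxicity were counted per group.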"}, "[4]": {"system": "HT-1080", "test": "Antitumor activity against human HT1080 cells xenografted in chicken chorioallantoic membrane assessed as inhibition of tumor growth at 10 ug per egg, iv administered on day 11 measured on day 17 by CAM assay", "format": "functional", "in_short": "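HT-1080 fibrosarcoma cells (3.5 × 105/egg) were applied onto freshly exposed CAM of fertilized chicken eggs. On day 11, drug from a DMSO stock was diluted in Cremophor EL/99% ethanol/PBS (1/1/14 v/v) and 100 μL was injected into a vein under the CAM. Groups of 10–12 eggs were kept to day 17, embryos were euthanized at 4 °C for ≥4 h, and tumor wet weight was recorded.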"}, "[5]": {"system": "Jurkat", "test": "Cell cycle arrest in human Jurkat E6-1 cells assessed as accumulation at G0/G1 phase at 1.2 uM after 24 hrs by FACS flow cytometry", "format": "functional", "in_short": "(§3)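 Jurkat E6 cells cultured in RPMI 1640 with 10% FBS at 37 °C, 5% CO2. Compounds serially diluted in medium, starting 50% above the M21 IC50. 4.0 × 10^5 cells were exposed for 24 h. Cells were washed with PBS, chicken red blood cells added as internal standard, and fixed in ice-cold EtOH. After 1 h on ice in PBS with 1 μg/mL DAPI, phase distribution was read by flow cytometry. DMSO-treated cells served as control.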"}, "[6]": {"system": "MCF7", "test": "Cytotoxicity against human MCF7 cells after 48 hrs by SRB assay", "format": "functional, cell-based", "conditions": "MCF7, 48 h", "in_short": "as §1"}, "[7]": {"system": "Jurkat", "test": "Cell cycle arrest in human Jurkat E6-1 cells assessed as accumulation at G2/M phase at 1.2 uM after 24 hrs by FACS flow cytometry", "format": "functional", "in_short": "as §3"}, "[8]": {"system": "HT-29", "test": "Cytotoxicity against human HT-29 cells after 48 hrs by SRB assay", "format": "functional, cell-based", "conditions": "HT-29, 48 h", "in_short": "as §1"}, "[9]": {"system": "M21", "test": "Induction of DNA damage response in human M21 cells assessed as phosphorylation of H2AX into gammaH2AX at IC50 after 24 hrs by DAPI staining-based immunofluorescence assay", "format": "functional, cell-based", "in_short": "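M21 cells (1 × 10^5) on fibronectin-coated coverslips, grown 24 h, then exposed to agent for 24 h at 37 °C; 0.5% DMSO control. Fixed with 3.7% formaldehyde and permeabilized with 0.1% saponin/3% BSA. Probed with mouse anti-H2AX pS139 antibody for 2 h at room temperature. Nuclei counterstained with DAPI; nuclear γH2AX foci viewed by epifluorescence microscopy.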"}, "[10]": {"system": "Jurkat", "test": "Cell cycle arrest in human Jurkat E6-1 cells assessed as accumulation at G2/M phase at 10 uM after 24 hrs by FACS flow cytometry", "format": "functional", "in_short": "as §3"}, "[11]": {"system": "Jurkat", "test": "Cell cycle arrest in human Jurkat E6-1 cells assessed as accumulation at S phase at 10 uM after 24 hrs by FACS flow cytometry", "format": "functional", "in_short": "as §2"}, "[12]": {"system": "Jurkat", "test": "Cell cycle arrest in human Jurkat E6-1 cells assessed as accumulation at G0/G1 phase at 10 uM after 24 hrs by FACS flow cytometry", "format": "functional", "in_short": "as §3"}, "[13]": {"system": "Jurkat", "test": "Cell cycle arrest in human Jurkat E6-1 cells assessed as accumulation at G2/M phase at 64 uM after 24 hrs by FACS flow cytometry", "format": "functional", "in_short": "as §2"}, "[14]": {"system": "Jurkat", "test": "Cell cycle arrest in human Jurkat E6-1 cells assessed as accumulation at G0/G1 phase at 64 uM after 24 hrs by FACS flow cytometry", "format": "functional", "in_short": "as §3"}, "[15]": {"system": "Jurkat", "test": "Cell cycle arrest in human Jurkat E6-1 cells assessed as accumulation at S phase at 64 uM after 24 hrs by FACS flow cytometry", "format": "functional", "in_short": "(§4)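 Jurkat E6 T-lymphoblasts in RPMI 1640 with 10% FBS, 37 °C, 5% CO2. […] Chicken red blood cells were added as internal standard. Cells were fixed in ice-cold EtOH and stained with 1 μg/mL DAPI on ice for 1 h before flow cytometry of phase distribution. Vehicle control was 0.5% DMSO.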"}, "[16]": {"system": "Jurkat", "test": "Cell cycle arrest in human Jurkat E6-1 cells assessed as accumulation at S phase at 24 uM after 24 hrs by FACS flow cytometry", "format": "functional", "in_short": "as §2"}, "[17]": {"system": "Jurkat", "test": "Cell cycle arrest in human Jurkat E6-1 cells assessed as accumulation at G0/G1 phase at 24 uM after 24 hrs by FACS flow cytometry", "format": "functional", "in_short": "as §3"}, "[18]": {"system": "Jurkat", "test": "Cell cycle arrest in human Jurkat E6-1 cells assessed as accumulation at G2/M phase at 24 uM after 24 hrs by FACS flow cytometry", "format": "functional", "in_short": "as §2"}, "[19]": {"system": "Jurkat", "test": "Cell cycle arrest in human Jurkat E6-1 cells assessed as accumulation at G2/M phase at 63 uM after 24 hrs by FACS flow cytometry", "format": "functional", "in_short": "as §2"}, "[20]": {"system": "Jurkat", "test": "Cell cycle arrest in human Jurkat E6-1 cells assessed as accumulation at S phase at 63 uM after 24 hrs by FACS flow cytometry", "format": "functional", "in_short": "as §4"}, "[21]": {"system": "Jurkat", "test": "Cell cycle arrest in human Jurkat E6-1 cells assessed as accumulation at G0/G1 phase at 63 uM after 24 hrs by FACS flow cytometry", "format": "functional", "in_short": "as §3"}, "[22]": {"system": "Jurkat", "test": "Cell cycle arrest in human Jurkat E6-1 cells assessed as accumulation at S phase at 13 uM after 24 hrs by FACS flow cytometry", "format": "functional", "in_short": "as §2"}, "[23]": {"system": "Jurkat", "test": "Cell cycle arrest in human Jurkat E6-1 cells assessed as accumulation at G2/M phase at 13 uM after 24 hrs by FACS flow cytometry", "format": "functional", "in_short": "as §3"}, "[24]": {"system": "Jurkat", "test": "Cell cycle arrest in human Jurkat E6-1 cells assessed as accumulation at G0/G1 phase at 13 uM after 24 hrs by FACS flow cytometry", "format": "functional", "in_short": "as §3"}}, "note": "pIC50: −log10 of the molar value. The source made the active and inactive calls. No cut-off for these calls is given here.", "data": [{"smiles": "Cc1ccccc1OS(=O)(=O)c1ccc(NC(=O)NCCCl)cc1", "values": [{"measurement": "pIC50", "setting": "[1]", "result": 5.55}, {"measurement": "Activity", "setting": "[2]", "result": 71, "unit": "%"}, {"measurement": "mortality at 6 days", "setting": "[3]", "result": 15, "unit": "%"}, {"measurement": "TGI", "setting": "[4]", "result": 60, "unit": "%"}, {"measurement": "Activity", "setting": "[5]", "result": 22, "unit": "%"}, {"measurement": "pIC50", "setting": "[6]", "result": 5.32}, {"measurement": "Activity", "setting": "[7]", "result": 7, "unit": "%"}, {"measurement": "pIC50", "setting": "[8]", "result": 5.33}, {"measurement": "Activity", "setting": "[9]", "result": "Active"}]}, {"smiles": "CCCc1ccccc1NS(=O)(=O)c1cccc(NC(=O)NCCCl)c1", "values": [{"measurement": "Activity", "setting": "[10]", "result": 19, "unit": "%"}, {"measurement": "pIC50", "setting": "[1]", "result": 4.77}, {"measurement": "Activity", "setting": "[11]", "result": 39, "unit": "%"}, {"measurement": "Activity", "setting": "[12]", "result": 42, "unit": "%"}, {"measurement": "pIC50", "setting": "[6]", "result": 4.80}, {"measurement": "pIC50", "setting": "[8]", "result": 4.82}]}, {"smiles": "CCc1ccccc1NS(=O)(=O)c1cccc(NC(=O)NCCCl)c1", "values": [{"measurement": "pIC50", "setting": "[1]", "result": 4.19}, {"measurement": "Activity", "setting": "[13]", "result": 12, "unit": "%"}, {"measurement": "Activity", "setting": "[14]", "result": 46, "unit": "%"}, {"measurement": "pIC50", "setting": "[6]", "result": 4.34}, {"measurement": "pIC50", "setting": "[8]", "result": 4.32}, {"measurement": "Activity", "setting": "[15]", "result": 42, "unit": "%"}]}, {"smiles": "Cc1ccccc1OS(=O)(=O)c1cccc(NC(=O)NCCCl)c1", "values": [{"measurement": "Activity", "setting": "[16]", "result": 44, "unit": "%"}, {"measurement": "pIC50", "setting": "[1]", "result": 4.40}, {"measurement": "Activity", "setting": "[17]", "result": 45, "unit": "%"}, {"measurement": "Activity", "setting": "[18]", "result": 11, "unit": "%"}, {"measurement": "pIC50", "setting": "[8]", "result": 4.48}]}, {"smiles": "Cc1ccccc1NS(=O)(=O)c1cccc(NC(=O)NCCCl)c1", "values": [{"measurement": "pIC50", "setting": "[1]", "result": 4.04}, {"measurement": "Activity", "setting": "[19]", "result": 14, "unit": "%"}, {"measurement": "Activity", "setting": "[20]", "result": 45, "unit": "%"}, {"measurement": "pIC50", "setting": "[6]", "result": 4.07}, {"measurement": "pIC50", "setting": "[8]", "result": 4.15}, {"measurement": "Activity", "setting": "[21]", "result": 41, "unit": "%"}]}, {"smiles": "CCCc1ccccc1OS(=O)(=O)c1cccc(NC(=O)NCCCl)c1", "values": [{"measurement": "pIC50", "setting": "[1]", "result": 4.77}, {"measurement": "Activity", "setting": "[22]", "result": 36, "unit": "%"}, {"measurement": "Activity", "setting": "[23]", "result": 17, "unit": "%"}, {"measurement": "Activity", "setting": "[24]", "result": 47, "unit": "%"}, {"measurement": "pIC50", "setting": "[8]", "result": 4.82}]}]}
